According to ChEMBL document CHEMBL1129606, “Synthesis and bioevaluation of delta 7-5-desaturase inhibitors, an enzyme late in the biosynthesis of the fungal sterol ergosterol” (J Med Chem, 1996):

biological target: Delta(7)-sterol 5(6)-desaturase; assay: Inhibition of 5-Desaturase involved in ergosterol biosynthesis; set-up: species or system Saccharomyces cerevisiae
Method in brief: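 Microsomal Δ7-sterol 5-desaturase from aerobically grown S. cerevisiae (37 °C, YPD). Cells bead-disrupted in 0.1 M Tris-HCl pH 7.4, 94500g pellet, desalted on Sephadex G-50. Incubated with Tween 20, FeCl3, NADPH and [5α,6α-3H]-7,22(E)-ergostadien-3β-ol with varied inhibitor, all else held constant. Alkali quench, EtOAc extraction, aqueous 3H2O scintillation-counted. IC50 from inverse velocity vs inhibitor concentration; mean of ≥2 experiments.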

`C[C@]12CC[C@H](O)C[C@]1(CO)CC=C1CCC12` (some centres not stated) and `C[C@]12CC[C@H](O)C[C@]1(O)CC=C1CCC12` (some centres not stated) are within 1.5-fold of each other in IC50: 112 µM for the first, 148 µM for the second.

`C[C@]12CC[C@H](O)C[C@]1(C(N)=O)CC=C1CCC12` (some centres not stated) and `C[C@]12CC[C@H](O)C[C@]1(C(=O)O)CC=C1CCC12` (some centres not stated) are within 1.5-fold of each other in IC50: 114 µM for the first, 111 µM for the second.

`C[C@]12CC[C@H](O)C[C@]1(C=O)CC=C1CCC12` (some centres not stated) and `C[C@]12CC[C@H](O)C[C@]1(/C=N/O)CC=C1CCC12` (some centres not stated) are within 1.5-fold of each other in IC50: 116 µM for the first, 136 µM for the second.

Going from `C[C@]12CC[C@H](O)C[C@]1(C#N)CC=C1CCC12` (some centres not stated) to `C[C@]12CC[C@H](O)C[C@]1(S)CC=C1CCC12` (some centres not stated), the IC50 falls from 131 µM to 80 µM (1.6-fold).

Compared with `C[C@]12CC[C@H](O)C[C@]1(O)[C@H](O)C=C1CCC12` (some centres not stated), `C[C@]12CC[C@H](O)C[C@]1(O)[C@@H](O)C=C1CCC12` (some centres not stated) is 1.6-fold higher in IC50: 96 µM for the first, 149 µM for the second.

`C[C@]12CC[C@H](O)[C@H]3O[C@]31CC=C1CCC12` (some centres not stated) and `C[C@]12CC[C@H](O)C[C@@H]1[C@@H](O)C=C1CCC12` (some centres not stated) are within 1.5-fold of each other in IC50: 66 µM for the first, 47 µM for the second.
